Bioassay records from PubChem BioAssay.
FLuc stim CS: FLuc activators, initial screening, artefact control for FLuc-dependent activation tests, biochemical, ATPlite luminescence | Luciferin 4-monooxygenase (Photinus pyralis), P08659 | ATPlite luciferase biochemical, 10 min; 0 = ATP-free wells, 1 = DMSO control | activation factor at 10 µM | 200,000 tested, under 10 active | AID 1027, 2008;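 active = luciferase activation factor, scaled between plate controls, of at least 2 with compound at 10 µM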
Target sequence (P08659 whole entry, looked up): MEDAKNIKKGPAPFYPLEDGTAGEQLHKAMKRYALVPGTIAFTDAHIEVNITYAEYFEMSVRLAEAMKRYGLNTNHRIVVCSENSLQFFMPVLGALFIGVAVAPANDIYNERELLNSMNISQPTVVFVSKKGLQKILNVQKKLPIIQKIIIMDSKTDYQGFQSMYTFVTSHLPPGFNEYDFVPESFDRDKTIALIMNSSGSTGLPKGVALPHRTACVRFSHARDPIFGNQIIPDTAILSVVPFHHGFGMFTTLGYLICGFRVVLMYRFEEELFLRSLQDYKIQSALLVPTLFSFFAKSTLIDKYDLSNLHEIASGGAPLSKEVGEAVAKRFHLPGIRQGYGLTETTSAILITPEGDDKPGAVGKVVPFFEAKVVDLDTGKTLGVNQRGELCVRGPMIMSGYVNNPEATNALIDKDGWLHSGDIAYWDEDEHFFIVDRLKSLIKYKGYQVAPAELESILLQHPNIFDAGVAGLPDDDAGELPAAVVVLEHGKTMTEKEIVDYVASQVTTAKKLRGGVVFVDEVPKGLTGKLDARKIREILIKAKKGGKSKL
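Material: Luciferase/luciferin reagent mix | Doses: Test compounds dosed from 2 mM stocks in 100% DMSO | Timing: 10 min incubation after luciferase reagent addition, room temperature | Measured by: Luminescence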
APP 5'UTR act: activators of APP 5'UTR luciferase reporter, primary screen, SH-SY5Y cells. SH-SY5Y APP 5'UTR luciferase reporter, luminescence; zero percent = DMSO vehicle wells. activation, % at 2 µM. 190,000 tested, 1% active. AID 1276, 2008;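 active = activation above a set limit, based on mean plus 3 SD of controls, cut at about 140% in these data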
NF-kB neuron act: activators of NF-kB expression in neurons, primary screen, cell-based, HTS; human neuronal cells, NF-kB reporter expression; active compounds read high; fold change at 12.5 µM; 190,000 tested, 1.6% active; in the data active = fold change above about 3.3
FLuc inhib CS: firefly luciferase enzyme inhibitors, primary screen, artefact control for luciferase-based inhibitor screens, biochemical, luminescence, ATPLite. 10 min. 200,000 tested, 1.5% active. inhibition, % at 10 µM. AID 1006, 2008. Luciferin 4-monooxygenase (Photinus pyralis), P08659;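 active = inhibition above about 50% when tested at 10 µM, limit read from the data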
STAT1 act: STAT1 signaling activators, primary screen, cell-based, HTS, luciferase reporter; NIH 3T3 STAT1-luciferase reporter, IFN-gamma, luminescence; 100% = IFN-gamma alone, no compound; activation (% of control), % at 5.5 µM; 200,000 tested, 2.6% active;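 active = activation above the screen-wide mean activation plus 3 SD, cut at about 130% in these data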
STAT1 activ conf: STAT1 signaling activators, confirmation, cell-based, HTS, luciferase reporter | shares compounds with STAT1 act | NIH 3T3 STAT1-luciferase reporter, IFN-gamma potentiation, luminescence; 100% = IFN-gamma EC80 alone, no compound | activation (% of control), % at 5.7 µM | 1,200 tested, 97% active | AID 1262, 2008;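 active = activation above a set limit carried over from the earlier primary STAT1 screen, cut at about 140% in these data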
NFkB act: NF-kB reporter activators, TNF-alpha stimulated, counter-screen for STAT1 activator project, cell-based, HEK293T, luciferase luminescence; 1,200 tested, 43% active; shares compounds with STAT1 act; activation (% of control), % at 5.7 µM; 100% = TNF-alpha with vehicle only;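 active = activation above the mean of solvent-only control wells plus 3 SD, set per campaign, cut at about 130% in these data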;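 note: TNF-alpha given at a submaximal dose yielding about 80% of full reporter signal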
STAT3 act 2: STAT3 reporter activation by STAT1 hits, confirmation, counter-screen for STAT1 activator project, U3A cells, luciferase, luminescence; IL-6; cells lack STAT1; 100 = IL-6 alone, no compound effect; activation (% of control), % at 5.7 µM; 1,200 tested, 46% active; shares compounds with STAT1 act;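 active = activation above the solvent-only control well mean plus 3 SD, set per plate batch, cut at about 110% in these data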;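 note: higher means more STAT3 reporter activation so hits are non-selective activators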
Of the large screens only hits and unclear results are named; the others gave an inactive call (follow-up assays come after a bar, where shown). Sampled rows, rich in hits. Any-hit rate of the full collection: about 4.1%.

O=C(Nc1cccc([N+](=O)[O-])c1)Nc1ccc2c(c1)OCCO2	NF-kB neuron act 3.57, STAT1 act 155.7 | STAT1 activ conf 195.5 | NFkB act 137.1 | STAT3 act 2 136.3
CCOc1cc(C(=O)NC(C)c2ccncc2)cc(OCC)c1OCC (stereo not drawn)	none
COc1ccc(C2CC(c3ccc4ccccc4c3)=NN2C(=O)COC(=O)C2CCC(=O)N2)cc1 (stereo not drawn)	APP 5'UTR act 258, STAT1 act 183 | STAT1 activ conf 247 | NFkB act 148 | STAT3 act 2 129
Cc1cccc2cc3c(N)c(C(=O)N4CCOCC4)sc3nc12	STAT1 act 157.0 | STAT1 activ conf 159.9 | NFkB act inactive | STAT3 act 2 124.5
CN(C)c1ccc(/C=N/N2C(=N)N(c3ccccc3)C(=S)C2=Nc2ccccc2)cc1	APP 5'UTR act 179.7, STAT1 act 163.2 (no result: FLuc stim CS, NF-kB neuron act, FLuc inhib CS) | STAT1 activ conf 184.9 | NFkB act 134.2 | STAT3 act 2 113.1
CNC(=O)Nc1ccc2nc(C)sc2c1	none
Fc1ccc(/C=N/NC2=Nc3cccc4cccc2c34)cc1	APP 5'UTR act 167, FLuc inhib CS 58, STAT1 act 167 | STAT1 activ conf 201 | NFkB act 137 | STAT3 act 2 153
COc1ccc(NC(=O)Nc2ccccc2F)c(C)c1	none
O=C(NCc1ccccc1Cl)C(=O)NCC1OCCN1S(=O)(=O)c1cccs1 (stereo not drawn)	none
O=C(Nc1nc(-c2ccc3c(c2)OCCO3)cs1)C1CCCC1	APP 5'UTR act 173.1, NF-kB neuron act 6.64, STAT1 act 155.6 | STAT1 activ conf 188.2 | NFkB act 134.4 | STAT3 act 2 120.6
CC(=O)COc1ccc2c(C)c(-c3ccccc3)c(=O)oc2c1	STAT1 act 155.7 | STAT1 activ conf 155.8 | NFkB act inactive | STAT3 act 2 inactive
Cc1ccc(Nc2ncc3c(n2)CC(C)(C)CC3=O)cc1	APP 5'UTR act 157.9, NF-kB neuron act 5.15, STAT1 act 179.0 | STAT1 activ conf 194.4 | NFkB act 138.7 | STAT3 act 2 118.9
Cc1nc2ccc(Cl)cc2nc(C)/c1=N\O	APP 5'UTR act 158.2, STAT1 act 151.9 | STAT1 activ conf 144.1 | NFkB act inactive | STAT3 act 2 119.7
CCOC(=O)c1c(C)[nH]c(C=Nc2ccc(OC)cc2)c1O	none
Cc1cc(NC(=O)CCCn2ccc([N+](=O)[O-])n2)n(Cc2ccc(F)cc2)n1	none
CC(=O)Nc1cccc(-c2csc(Nc3ncccn3)n2)c1	APP 5'UTR act 135.1, STAT1 act 252.3 | STAT1 activ conf 304.0 | NFkB act inactive | STAT3 act 2 112.9
O=C(Nc1ccon1)c1ccc(OC2CCCC2)cc1	NF-kB neuron act 4.5, FLuc inhib CS 59, STAT1 act 155 | STAT1 activ conf 166 | NFkB act inactive | STAT3 act 2 114
COc1ccc(NC(=O)/C(Cl)=C(/Cl)S(=O)Cc2ccccc2)cn1 (stereo not drawn)	STAT1 act 204 (no result: APP 5'UTR act) | STAT1 activ conf 336 | NFkB act inactive | STAT3 act 2 inactive
Cc1sc2nc(SCc3nc(-c4ccccc4)no3)n(-c3ccccc3)c(=O)c2c1C	none (no result: APP 5'UTR act)
CCc1ccc(/C=N/NC(=O)c2c[nH]c3ccccc23)s1	STAT1 act 154 | STAT1 activ conf 189 | NFkB act inactive | STAT3 act 2 115
CCN(CC)CCOC(=O)c1ccc(NC(=O)C(C)NC(=O)C23CC4CC(CC(C4)C2)C3)cc1 (stereo not drawn)	none
NC(=O)c1ccsc1NC(=O)c1coc2ccccc2c1=O	APP 5'UTR act 166.9, FLuc inhib CS 70.8, STAT1 act 166.1 | STAT1 activ conf 217.2 | NFkB act inactive | STAT3 act 2 112.6
S=C(NCCc1cnc[nH]1)NC1CCCC1	none
Cc1ccc2nc(Cc3ccc(N)cc3)oc2c1	none
COc1cc(C(=O)NCC(=O)OC(C)C(=O)Nc2ncc(Cl)cc2Cl)cc(OC)c1OC (stereo not drawn)	none
CCOc1ccc2nc(NC(=S)N(C)C)sc2c1	APP 5'UTR act 167.1, NF-kB neuron act 12.3, STAT1 act 182.9 | STAT1 activ conf 293.2 | NFkB act 134.1 | STAT3 act 2 inactive
O=C(Nc1c2c(nn1-c1ccc(F)cc1)CS(=O)(=O)C2)c1ccc(S(=O)(=O)N2CCOCC2)cc1	none
COc1ccc(C)cc1NC(=O)C(Sc1nnc(-c2ccncc2)n1-c1ccc(Cl)cc1)c1ccccc1 (stereo not drawn)	none
CCOc1ccccc1Nc1nc(N)nc(CN2CCCCC2C)n1 (stereo not drawn)	none
Cc1cc(C)cc(NC(=O)c2cnn(-c3ccccc3)c2C2CCNCC2)c1	none
CC(C)(C)c1ccc(NC(=O)Nc2ccc(F)cc2)cc1	APP 5'UTR act 162, NF-kB neuron act 4.2, STAT1 act 176 | STAT1 activ conf 213 | NFkB act 138 | STAT3 act 2 126
Brc1ccc(-c2nnc(-c3cccc(Br)c3)o2)cc1	none
CC(C)(C)NS(=O)(=O)c1ccc(/C=C/C(=O)O)cc1	none (no result: NF-kB neuron act)
COc1cc(/C=N/NC(=O)CN2CCCCC2)ccc1OCc1ccc(Br)cc1	NF-kB neuron act 4.5, STAT1 act 176 | STAT1 activ conf 178 | NFkB act 136 | STAT3 act 2 119
CCC(=O)Nc1ccc(-c2nnc(-c3ccccc3)o2)cc1	APP 5'UTR act 210, STAT1 act 163 | STAT1 activ conf 220 | NFkB act inactive | STAT3 act 2 113
O=C(Nc1nc(-c2ccc3c(c2)OCCO3)cs1)c1ccc(S(=O)(=O)N2CCCCC2)cc1	none
O=S(=O)(Nc1nc2ccccc2nc1N1CCc2ccccc2C1)c1ccc(Br)cc1	STAT1 act 158 | STAT1 activ conf 181 | NFkB act inactive | STAT3 act 2 133
Cc1ccc(S(=O)(=O)N(C)C)cc1NC(=O)CSc1ncc(C(F)(F)F)cc1Cl	none
N#C/C(=C\c1ccc(N2CCOCC2)o1)c1ccccc1	STAT1 act 161 | STAT1 activ conf 235 | NFkB act 150 | STAT3 act 2 126
COc1ccc2nc(SCC(N)=O)[nH]c2c1	none
COc1cc(/C=C/C(=O)OCC(=O)N2CCN(C(=O)c3ccco3)CC2)ccc1O	none
CCC(=O)Nc1nc2ccc3sc(C)nc3c2s1	STAT1 act 168 | STAT1 activ conf 189 | NFkB act inactive | STAT3 act 2 143
CC1=C(C(=O)Nc2ccc(C)cc2C)C(c2ccc(C)o2)NC(=S)N1 (stereo not drawn)	none
Cc1cccc(/C=N\Nc2cn[nH]c(=O)c2Cl)c1	none
